Published values collected from several papers.
Lines come from different studies, so protocols differ.

CCOP(=O)(OCC)[C@@H]1C[C@H](n2cc(-c3ccccc3F)nn2)ON1C
CC50 (human T-lymphocyte; cell growth or viability; 72 h): > 250 µM

CN(C(=O)n1cnc(-c2ccc[n+]([O-])c2)c1)C1CCCCC1
AUC(0-t) (male cynomolgus monkey, plasma; oral, 0.1 mg/kg): 96 ng·h/mL

COc1ccc2c(c1)c1c(n2CO)CN2CCc3cc(OC)c(OCC(F)(F)F)cc3C2C1 (stereo not drawn)
viability (HepG2; cell growth or viability; 20 µM, 24 h): 74.7%

CCOP(=O)(OCC)[C@@H]1C[C@@H](n2cc(-c3ccccc3)nn2)ON1C (racemic)
CC50 (human T-lymphocyte; cell growth or viability; 72 h): > 250 µM

COc1cc(OC)c2nccc(N3CCc4c(cc(Cn5ccnc5)cc4-c4cn(C)nc4C(F)(F)F)C3=O)c2c1
MRT(0-inf) (male CD-1 mouse, plasma; intravenous, 3 mg/kg): 0.5 h

CCN(CC)C(=O)[C@@]1(c2ccccc2)C[C@H]1CN
AUC(0-inf) (male cynomolgus monkey, plasma; oral, 30 mg/kg): 40100 ng·h/mL

COc1ccc2nccc(N3CCc4c(cc(Cn5ccnc5)cc4-c4cn(C)nc4C(F)(F)F)C3=O)c2c1
MRT(0-inf) (male CD-1 mouse, plasma; oral, 50 mg/kg): 2.3 h

C/C=C/C[C@H](C)[C@@H](OC)[C@@H](C)[C@H](O)C[C@H]1OC(=O)C=C[C@H]1CC
half-life (metabolic stability; human, liver microsomes): < 7 min

CCc1cc(OC)c2nccc(N3CCc4c(cc(Cn5ccnc5)cc4-c4cn(C)nc4C(F)(F)F)C3=O)c2c1
MRT(0-inf) (male CD-1 mouse, plasma; oral, 150 mg/kg): 3.9 h

COc1ccc(CCN2CCC(Nc3nc4ccccc4n3Cc3ccc(F)cc3)CC2)cc1
viability (HepG2; cell growth or viability, resazurin; 100 µM, 24 h): 2%

Cc1ccc2cncc(N3CCc4c(cc(Cn5ccnc5)cc4-c4cn(C)nc4C(F)(F)F)C3=O)c2c1
MRT(0-inf) (male CD-1 mouse, plasma; intravenous, 3 mg/kg): 0.9 h

c1ccc(-c2nc(N3CCC(c4ccccn4)C3)c3ccccc3n2)nc1 (stereo not drawn)
MRT(0-inf) (female BALB/c mouse, plasma; oral, 12.5 mg/kg): 5.9 h
